Results from different studies.
Organism: Staphylococcus aureus
Observed: microbial growth

Structure (SMILES) | assay | system | setting | MIC
N=c1sc(C(=O)c2ccc(Nc3cnccn3)cc2)nn1-c1ccc([N+](=O)[O-])cc1 | broth dilution | ATCC25923 | – | 3.12 mg/L
Brc1ccc2nc(SCc3ccccc3)c(CNCCC3CCN(C4CCCC4)CC3)cc2c1 | broth dilution | – | – | 32 mg/L
CCC[C@@H]1C[C@@H](C(=O)N[C@@H]([C@H]2O[C@H](SC)[C@H](O)[C@@H](O)[C@H]2O)[C@@H](C)O)N(C)C1 | broth dilution | ATCCBAA44 BAA44 | – | > 64 mg/L
O=C(O)c1cn(C2CC2)c2cc(N3CCNCC3)c(F)cc2c1=O | broth dilution | ATCC33591 MRSA | – | 0.5 mg/L
c1ccc(CSc2nc3ccccc3cc2CNCc2ccc(CN3CCCC3)cc2)cc1 | broth dilution | – | – | 64 mg/L
CN[C@H](CC(C)C)C(=O)N[C@H]1C(=O)N[C@@H](CC(N)=O)C(=O)N[C@H]2C(=O)N[C@H]3C(=O)N[C@H](C(=O)N[C@H](C(=O)O)c4cc(O)cc(O)c4-c4cc3ccc4O)[C@H](O)c3ccc(c(Cl)c3)Oc3cc2cc(c3O[C@@H]2O[C@H](CO)[C@@H](O)[C@H](O)[C@H]2O[C@H]2C[C@](C)(N)[C@H](O)[C@H](C)O2)Oc2ccc(cc2Cl)[C@H]1O | broth dilution | USA300 | – | 1 mg/L
CC(=O)NC[C@H]1CN(c2ccc(N3CCOCC3)c(F)c2)C(=O)O1 | agar dilution | ATCC25923 | – | 1 mg/L
N[C@@H](Cc1c[nH]c2ccc(Cl)cc12)C(=O)O | – | NEWMAN | 18 h | 200 µM
CC[C@H]1OC(=O)[C@H](C)[C@@H](O[C@H]2C[C@@](C)(OC)[C@@H](O)[C@H](C)O2)[C@H](C)[C@@H](O[C@@H]2O[C@H](C)C[C@H](N(C)C)[C@H]2O)[C@](C)(O)C[C@@H](C)/C(=N\OCOCCOC)[C@H](C)[C@@H](O)[C@]1(C)O | agar dilution | ATCC25923 | – | 2 mg/L
CCCCCCC#Cc1cncc(-c2nnc(SCc3cc([N+](=O)[O-])cc([N+](=O)[O-])c3)n2C2CCNCC2)c1 | broth dilution | MRSA | – | 8 mg/L
Cc1onc(-c2ccccc2)c1C(=O)N[C@@H]1C(=O)N2[C@@H]1SC(C)(C)[C@@H]2C(=O)O | – | ATCC29213 MSSA | drug-resistant strain | 0.25 mg/L
Cc1ccc2[nH]nc(-c3nnc(Nc4ccc(F)cc4Cl)s3)c2c1 | – | ATCC29213 | – | 29.7 mg/L
CC[C@H]1OC(=O)[C@H](C)[C@@H](O[C@H]2C[C@@](C)(OC)[C@@H](O)[C@H](C)O2)[C@H](C)[C@@H](O[C@@H]2O[C@H](C)C[C@H](N(C)C)[C@H]2O)[C@](C)(O)C[C@@H](C)CN(C)[C@H](C)[C@@H](O)[C@]1(C)O | broth dilution | USA300 | – | > 64 mg/L
Cc1cc(Nc2nnc(-c3n[nH]c4ccc(C)cc34)s2)cc([N+](=O)[O-])c1 | – | ATCC29213 | – | 78 mg/L
CCCCCCC#Cc1cncc(-c2nnc(SCc3ccc([N+](=O)[O-])cc3)n2CCCN)c1 | broth dilution | MRSA | – | 8 mg/L
CC[C@H]1OC(=O)[C@H](C)[C@@H](O[C@H]2C[C@@](C)(OC)[C@@H](O)[C@H](C)O2)[C@H](C)[C@@H](O[C@@H]2O[C@H](C)C[C@H](N(C)C)[C@H]2O)[C@](C)(O)C[C@@H](C)CN(C)[C@H](C)[C@@H](O)[C@]1(C)O | – | ATCC29213 | – | < 98 mg/L
CC(=O)NC[C@H]1CN(c2ccc(N3CCOCC3)c(F)c2)C(=O)O1 | broth dilution | ATCCBAA44 BAA44 | – | 0.5 mg/L
CCN1CCC(CCNCc2cc3cc(OC)c(OC)c(OC)c3nc2SCc2ccccc2)CC1 | broth dilution | – | – | 128 mg/L
CC1(C)S[C@@H]2[C@H](NC(=O)[C@H](N)c3ccccc3)C(=O)N2[C@H]1C(=O)O | broth dilution | MRSA | – | 345 µM
CC(=O)OCC1=C(C(=O)O)N2C(=O)[C@@H](NC(=O)Cc3cccs3)[C@H]2SC1 | broth dilution | ATCC25923 | – | 6.25 mg/L
c1ccc(CSc2nc3ccccc3cc2CNCc2ccc(N3CCCCC3)cc2)cc1 | broth dilution | – | – | > 128 mg/L
CCCCCCC#Cc1cncc(-c2nnc(SCc3cc([N+](=O)[O-])cc([N+](=O)[O-])c3)n2CCOC2OC(CN)C(O)C2O)c1 (centres unmarked) | broth dilution | MRSA | – | > 64 mg/L
CCCCCCCCCCCC[N+](C)(C)Cc1ccccc1 | – | MSSA | – | 4 µM
COc1c(N2C[C@@H]3CCCN[C@@H]3C2)c(F)cc2c(=O)c(C(=O)O)cn(C3CC3)c12 | agar dilution | ATCC29213 | – | 0.5 mg/L
CCCCCCC#Cc1cncc(-c2nnc(SCc3ccc([N+](=O)[O-])o3)n2CCCN)c1 | broth dilution | ATCC29213 | – | > 64 mg/L
CC1(C)S[C@@H]2[C@H](NC(=O)[C@H](N)c3ccccc3)C(=O)N2[C@H]1C(=O)O | agar dilution | ATCC25923 | – | 0.5 mg/L
Cc1ccc2[nH]nc(-c3nnc(Nc4ccc(F)cc4)s3)c2c1 | – | ATCC29213 | – | 18.3 mg/L
CN[C@H](CC(C)C)C(=O)N[C@H]1C(=O)N[C@@H](CC(N)=O)C(=O)N[C@H]2C(=O)N[C@H]3C(=O)N[C@H](C(=O)N[C@H](C(=O)O)c4cc(O)cc(O)c4-c4cc3ccc4O)[C@H](O)c3ccc(c(Cl)c3)Oc3cc2cc(c3O[C@@H]2O[C@H](CO)[C@@H](O)[C@H](O)[C@H]2O[C@H]2C[C@](C)(N)[C@H](O)[C@H](C)O2)Oc2ccc(cc2Cl)[C@H]1O | – | MRSA | – | 0.5 mg/L
CCCCCCCCN=c1ccn(CCCCCCCCCCn2ccc(=NCCCCCCCC)cc2)cc1 | – | MRSA USA300 | drug-resistant strain | 0.5 µM
